Measured values from ChEMBL document CHEMBL3576866, “Discovery of a Cyclic Boronic Acid β-Lactamase Inhibitor (RPX7009) with Utility vs Class A Serine Carbapenemases” (J Med Chem, 2015).

Tests used:
[1] = target: Beta lactamase TEM-1 (Klebsiella pneumoniae) (UniProt Q7B899); assay: Inhibition of Klebsiella pneumoniae KP1087 TEM-1 assessed as meropenem MIC at 4 ug/ml by broth microdilution method
Summary of the method: (§1)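 CLSI broth microdilution (M07-A9, 2012) MIC of the carbapenem against clinical serine carbapenemase-producing strain, tested alone and with the inhibitor held at a fixed 4 μg/mL.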

[2] = system: Klebsiella pneumoniae; assay: Inhibition of Klebsiella pneumoniae KP1087 CTX-M-15 assessed as meropenem MIC at 4 ug/ml by broth microdilution method; summary of the method: as §1
[3] = system: Klebsiella pneumoniae; assay: Inhibition of Klebsiella pneumoniae KP1084 SHV-11 assessed as meropenem MIC at 4 ug/ml by broth microdilution method; summary of the method: as §1
[4] = target: Urokinase-type plasminogen activator (Homo sapiens, UniProt P00749); assay: Inhibition of urokinase (unknown origin) using NGK-pNA as substrate preincubated for 10 mins followed by substrate addition measured for 30 mins by spectrophotometric analysis
Summary of the method: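 Urokinase, from a commercial source, in 50 mM Tris-HCl, pH 8.5, 38 mM NaCl. Mixed with inhibitor at various concentrations for 10 min at 37 °C, then NGK-pNA (listed at 100 μM) added and absorbance monitored for 30 min. Rates were relative to untreated; IC50 is the concentration giving 50% inhibition.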

[5] = target: Tissue-type plasminogen activator (Homo sapiens, UniProt P00750); assay: Inhibition of tissue plasminogen activator (unknown origin) using GK-pNA as substrate preincubated for 10 mins followed by substrate addition measured for 30 mins by spectrophotometric analysis
Chain of Tissue-type plasminogen activator (P00750 whole entry): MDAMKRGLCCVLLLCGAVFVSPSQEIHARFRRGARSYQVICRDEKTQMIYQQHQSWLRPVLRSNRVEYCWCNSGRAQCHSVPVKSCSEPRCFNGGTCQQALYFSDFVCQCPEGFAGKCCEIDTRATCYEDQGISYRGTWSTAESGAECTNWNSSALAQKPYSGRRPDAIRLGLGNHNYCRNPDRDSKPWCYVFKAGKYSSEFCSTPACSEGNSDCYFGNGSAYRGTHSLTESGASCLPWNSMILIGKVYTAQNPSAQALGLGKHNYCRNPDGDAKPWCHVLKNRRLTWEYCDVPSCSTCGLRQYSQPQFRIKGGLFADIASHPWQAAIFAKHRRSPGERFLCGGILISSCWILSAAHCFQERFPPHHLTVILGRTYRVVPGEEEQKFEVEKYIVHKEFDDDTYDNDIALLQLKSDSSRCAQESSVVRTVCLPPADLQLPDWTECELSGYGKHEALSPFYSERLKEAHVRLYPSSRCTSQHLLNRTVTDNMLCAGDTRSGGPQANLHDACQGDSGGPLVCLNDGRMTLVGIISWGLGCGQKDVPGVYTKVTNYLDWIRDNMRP
Summary of the method: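 Tissue plasminogen activator (commercial) in 30 mM Tris-HCl, pH 8.5, 30 mM imidazole, 130 mM NaCl. Incubated with inhibitor at several concentrations for 10 min at 37 °C. GK-pNA (listed at 100 μM) was added and absorbance followed for 30 min. Rates were relative to a no-treatment control; IC50 is the concentration giving 50% inhibition.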

[6] = Half life in rat at 100 mg/kg, iv administered as 0.5 hrs infusion by HPLC-MS method; format: ADME, organism-based; conditions: in vivo
[7] = Cmax in rat at 300 mg/kg, iv administered as 0.5 hrs infusion by HPLC-MS method; format: ADME, organism-based; parameters: dose 300 mg/kg, route intravenous; conditions: in vivo
[8] = AUC (0 to infinity) in rat at 300 mg/kg, iv administered as 0.5 hrs infusion by HPLC-MS method; format: ADME, organism-based; parameters: dose 300 mg/kg, time infinity, route intravenous; conditions: in vivo
[9] = Volume of distribution in rat at 300 mg/kg, iv administered as 0.5 hrs infusion by HPLC-MS method; format: ADME, organism-based; conditions: in vivo
[10] = Half life in rat at 1000 mg/kg, iv administered as 0.5 hrs infusion by HPLC-MS method; format: ADME, organism-based; conditions: in vivo
[11] = system: Klebsiella pneumoniae; assay: Inhibition of Klebsiella pneumoniae KP1005 CTX-M-14 assessed as cefepime MIC at 4 ug/ml by broth microdilution method
[12] = system: Klebsiella pneumoniae; assay: Inhibition of Klebsiella pneumoniae KP1004 SHV-11 assessed as biapenem MIC at 4 ug/ml by broth microdilution method; summary of the method: as §1
[13] = system: Klebsiella pneumoniae; assay: Inhibition of Klebsiella pneumoniae KP1082 KPC-2 assessed as biapenem MIC at 4 ug/ml by broth microdilution method; summary of the method: as §1
[14] = target: Beta lactamase TEM-1 (Klebsiella pneumoniae) (UniProt Q7B899); assay: Inhibition of Klebsiella pneumoniae KP1084 TEM-1 assessed as ertapenem MIC at 4 ug/ml by broth microdilution method; summary of the method: as §1
[15] = system: Klebsiella pneumoniae; assay: Inhibition of Klebsiella pneumoniae KP1082 KPC-2 assessed as ertapenem MIC at 4 ug/ml by broth microdilution method; summary of the method: as §1
[16] = target: Beta lactamase TEM-1 (Klebsiella pneumoniae) (UniProt Q7B899); assay: Inhibition of Klebsiella pneumoniae KP1087 TEM-1 assessed as imipenem MIC at 4 ug/ml by broth microdilution method
Summary of the method: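 Carbapenem MIC by CLSI broth microdilution (M07-A9), carbapenem titrated with inhibitor held at fixed 4 μg/mL, against clinical serine-carbapenemase-producing strain KP1087 (KPC-2, CTX-M-15, SHV-11, TEM-1; double porin mutant).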

[17] = Inhibition of Escherichia coli recombinant TEM-10 assessed as substrate nitrocefin degradation preincubated for 10 mins followed by substrate addition measured every 10 secs for 10 mins by spectrophotometric analysis
Summary of the method: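 β-Lactamases purified from overexpressing recombinant E. coli. Enzyme preincubated with inhibitor at varying concentrations for 10 min at room temperature in 50 mM Na phosphate pH 7.0, 0.1 mg/mL BSA. Then 50 μM nitrocefin (final) added and cleavage read at 490 nm every 10 s for 10 min. Ki derived by the Waley method.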

Chain of Beta lactamase TEM-1 (Klebsiella pneumoniae) (Q7B899 as listed by the source): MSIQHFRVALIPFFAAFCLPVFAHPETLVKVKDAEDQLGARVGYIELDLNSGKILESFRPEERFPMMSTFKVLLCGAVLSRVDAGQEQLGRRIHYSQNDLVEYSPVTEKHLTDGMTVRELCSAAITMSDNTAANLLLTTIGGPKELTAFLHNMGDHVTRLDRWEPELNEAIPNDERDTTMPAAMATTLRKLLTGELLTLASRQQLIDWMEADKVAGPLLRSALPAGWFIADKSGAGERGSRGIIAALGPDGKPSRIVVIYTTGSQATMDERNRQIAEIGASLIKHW

Compound O=C(O)C[C@@H]1CC[C@H](NC(=O)Cc2cccs2)B(O)O1 [VABORBACTAM] has an MIC [1] of 1 µg/mL, an MIC [2] of 1 µg/mL and an MIC [3] of 0.5 µg/mL. It also gave an IC50 [4] greater than 1000 µM, an IC50 [5] greater than 1000 µM and a half-life [6] of 25.2 min. It also gave a Cmax [7] of 735 µg/mL, an AUC(0-inf) [8] of 239 µg·h/mL and a Vd [9] of 0.48 L/kg. The half-life [10] was 24 min, the MIC [11] was 4 µg/mL and the MIC [12] was no more than 0.06 µg/mL. For the same compound, the MIC [13] was no more than 0.06 µg/mL, the MIC [14] was 4 µg/mL and the MIC [15] was no more than 0.06 µg/mL. For the same compound, the MIC [16] was 0.25 µg/mL and the Ki [17] was 0.11 µM.
